Reference: ChEMBL document CHEMBL1147184, “Design and synthesis of long-acting inhibitors of dipeptidyl peptidase IV” (Bioorg Med Chem, 2007)
Active and inactive are the calls of the source. The calls are words filed in the database; no cut-off is given here.

How the values were obtained:
Rattus norvegicus [1] = test: Ex vivo inhibition of DPP4 in Sprague-Dawley rat plasma at 1 mg/kg, po after 6 hrs; format: functional
How it was run: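 Male SD rats, 6–7 weeks old, fasted at least 8 h, given a single oral dose of 1 mg/kg in 0.5% methylcellulose. Jugular blood taken before dosing and up to 10 h after. Plasma mixed 1:1 with 60 µM Gly-Pro-AMC. Initial rate taken from AMC fluorescence (ex 355/em 460 nm) at 37 °C. Percent inhibition calculated against basal activity.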

[2] = Stability in Tris buffer at pH 7.4; format: physicochemical
How it was run: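 Compound at 1 mg/mL in 100 mM Tris buffer, pH 7.4, held at room temperature. Remaining parent measured by LC/MS peak area at 0, 2, 6 and 24 h. Half-life obtained from a linear first-order fit of log(peak area/time-zero area) against time.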

Rattus norvegicus [3] = organism: Rattus norvegicus; test: animal or person; conditions: Sprague-Dawley, Plasma, po, 10 h, read-out: Inhibition
[4] = Oral bioavailability in Sprague-Dawley rat at 1 mg/5 ml/kg, po; format: ADME, organism-based; conditions: in vivo, 1 mg/kg
How it was run: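 Male SD rats, 5–7 weeks old, fasted 24 h, n = 3 per route. Oral dose 1 mg/5 mL/kg in 0.5% methylcellulose. Slow iv bolus of 0.3 mg/2 mL/kg in saline via jugular vein. Jugular blood sampled from 0 to 24 h; plasma analysed by LC/MS/MS. F = (AUCpo/Dpo)/(AUCiv/Div) × 100.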

[5] = Drug level in blood of Sprague-Dawley rat at 1 mg/kg, po after 2 hrs in absence of glucuronidase; format: ADME, organism-based; set-up: dose 1 mg/kg, route oral; conditions: read-out: Drug uptake
How it was run: (§1)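 Male SD rats, fasted 24 h, given a single oral dose of 1 mg/kg as a solution in 0.5% methylcellulose. Blood drawn from the jugular vein. Plasma protein precipitated with acetonitrile, supernatant evaporated and reconstituted in mobile phase, then analysed by LC/MS/MS with no β-glucuronidase/arylsulfatase step.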

[6] = Drug level in blood of Sprague-Dawley rat at 1 mg/kg, po after 0.25 hrs in absence of glucuronidase; format: ADME, organism-based; set-up: dose 1 mg/kg, route oral; conditions: read-out: Drug uptake; how it was run: as §1
[7] = Drug level in blood of Sprague-Dawley rat at 1 mg/kg, po after 6 hrs in absence of glucuronidase; format: ADME, organism-based; set-up: dose 1 mg/kg, route oral; conditions: read-out: Drug uptake; how it was run: as §1
[8] = Oral bioavailability in Sprague-Dawley rat at 10 mg/5 ml/kg, po; format: ADME, organism-based; conditions: in vivo, 10 mg/kg
How it was run: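 Male SD rats, 5–7 weeks old, fasted 24 h. Oral dose 10 mg/5 mL/kg in 0.5% methylcellulose compared with iv bolus of 0.3 mg/2 mL/kg in saline via jugular vein. Plasma sampled from 0 to 24 h and measured by LC/MS/MS. F calculated from dose-normalised AUC ratio, po over iv.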

[9] = biological target: Dipeptidyl peptidase 4 (Rattus norvegicus) (UniProt P14740); test: Inhibition of DPP4 in rat liver microsomes in presence of UDPGA; conditions: Microsome
Sequence of Dipeptidyl peptidase 4 (Rattus norvegicus) (P14740 whole entry, looked up): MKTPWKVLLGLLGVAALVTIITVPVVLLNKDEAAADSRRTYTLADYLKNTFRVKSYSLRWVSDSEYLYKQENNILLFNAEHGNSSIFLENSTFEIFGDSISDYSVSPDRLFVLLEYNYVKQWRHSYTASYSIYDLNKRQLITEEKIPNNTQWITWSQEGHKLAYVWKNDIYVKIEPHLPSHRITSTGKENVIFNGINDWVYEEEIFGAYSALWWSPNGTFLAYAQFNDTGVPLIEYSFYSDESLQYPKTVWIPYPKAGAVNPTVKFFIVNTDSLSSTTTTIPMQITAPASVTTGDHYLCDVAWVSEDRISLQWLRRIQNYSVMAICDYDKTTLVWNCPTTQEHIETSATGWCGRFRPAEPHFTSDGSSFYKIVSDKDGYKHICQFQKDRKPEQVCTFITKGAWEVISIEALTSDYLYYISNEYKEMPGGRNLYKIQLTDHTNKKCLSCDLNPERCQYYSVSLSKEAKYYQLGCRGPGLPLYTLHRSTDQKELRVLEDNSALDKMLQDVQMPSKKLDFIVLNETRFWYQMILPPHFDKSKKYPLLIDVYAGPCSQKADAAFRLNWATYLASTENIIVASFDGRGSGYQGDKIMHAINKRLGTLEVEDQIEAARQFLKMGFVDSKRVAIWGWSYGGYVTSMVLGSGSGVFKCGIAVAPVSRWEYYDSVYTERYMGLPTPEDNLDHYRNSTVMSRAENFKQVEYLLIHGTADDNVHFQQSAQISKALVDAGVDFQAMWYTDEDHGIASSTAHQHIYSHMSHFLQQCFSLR

Rattus norvegicus [10] = test: Effect on plasma glucose level in orally dosed Sprague-Dawley rat by OGTT assay; format: functional, organism-based
How it was run: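 Male SD rats (400–460 g) fasted at least 20 h. Vehicle (0.5% methylcellulose) or drug at 0.01, 0.03 or 0.1 mg/kg given po at −30 min, then oral glucose 1 g/kg at 0 min. Tail blood taken at −5, 5, 10, 15, 30, 60 and 120 min. Plasma glucose read by glucose oxidase–peroxidase dye method. Mean ± SE, n = 8; Student's t-test vs vehicle.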

| half-life [2] [h] | Compound | inhibition in vivo at 1 mg/kg (Rattus norvegicus [1]) [%] | also measured |
| --- | --- | --- | --- |
| 20 | N#C[C@@H]1CCCN1C(=O)[C@@H]1C[C@H](c2cccc(O)c2)CN1 | 77 | – |
| 59 | COc1cc(O)cc(OC)c1[C@@H]1CN[C@H](C(=O)N2CCC[C@H]2C#N)C1 | 81 | inhibition in vivo at 1 mg/kg (Rattus norvegicus [3]): 66% |
| – | CCC[C@@H]1CN[C@H](C(=O)N2CCC[C@H]2C#N)C1 | 50 | – |
| – | Cc1cccc(C)c1[C@@H]1CN[C@H](C(=O)N2CCC[C@H]2C#N)C1 | 91 | – |
| – | CC(C)C[C@@H]1CN[C@H](C(=O)N2CCC[C@H]2C#N)C1 | 40 | – |
| – | N#C[C@@H]1CCCN1C(=O)[C@@H]1C[C@H](C2C3CC4CC(C3)CC2C4)CN1 (stereo not given in full) | 47 | – |
| – | COc1c(O)ccc(C)c1[C@@H]1CN[C@H](C(=O)N2CCC[C@H]2C#N)C1 | 94 | bioavailability [4]: 2%; inhibition in vivo at 1 mg/kg (Rattus norvegicus [3]): 86% |
| – | N#C[C@@H]1CCCN1C(=O)[C@@H]1C[C@H](C2CCCCC2)CN1 | 38 | – |
| 40 | Cc1cc(C)c([C@@H]2CN[C@H](C(=O)N3CCC[C@H]3C#N)C2)c(C)c1O | 39 | concentration at 2 h [5]: 0.65 ng/mL; concentration at 0.25 h [6]: 9.7 ng/mL; concentration at 6 h [7]: 0.95 ng/mL |
| – | N#C[C@@H]1CCCN1C(=O)[C@@H]1CCCN1 | 20 | – |
| 31 | Cc1cc(O)cc(C)c1[C@@H]1CN[C@H](C(=O)N2CCC[C@H]2C#N)C1 | 88 | bioavailability [4]: 3%; inhibition in vivo at 1 mg/kg (Rattus norvegicus [3]): 57% |
| – | C=CC[C@@H]1CN[C@H](C(=O)N2CCC[C@H]2C#N)C1 | 38 | – |
| 21 | N#C[C@@H]1CCCN1C(=O)[C@@H]1C[C@H](c2ccc(O)cc2)CN1 | 85 | – |
| 3.2 | N#C[C@@H]1CCCN1C(=O)[C@@H]1C[C@H](c2ccccc2O)CN1 | 43 | – |
| 39 | CCc1cc(O)cc(C)c1[C@@H]1CN[C@H](C(=O)N2CCC[C@H]2C#N)C1 | 86 | – |
| – | N#C[C@@H]1CCCN1C(=O)[C@@H]1C[C@H](c2ccccc2)CN1 | 60 | – |
| 49 | COc1cc(O)cc(C)c1[C@@H]1CN[C@H](C(=O)N2CCC[C@H]2C#N)C1 | 90 | bioavailability [8]: 0.1%; Activity [9]: Active; concentration at 0.25 h [6]: 0.49 ng/mL; inhibition in vivo at 1 mg/kg (Rattus norvegicus [3]): 73% |
| – | CCOc1cc(O)cc(OCC)c1[C@@H]1CN[C@H](C(=O)N2CCC[C@H]2C#N)C1 | 79 | inhibition in vivo at 1 mg/kg (Rattus norvegicus [3]): 50% |
| – | C=C(C)C[C@@H]1CN[C@H](C(=O)N2CCC[C@H]2C#N)C1 | 27 | – |
| – | N#C[C@@H]1CCCN1C(=O)[C@@H]1C[C@@H](c2ccccc2)CN1 | 17 | – |

| Compound | half-life [2] [h] | inhibition in vivo at 1 mg/kg (Rattus norvegicus [1]) [%] | also measured |
| --- | --- | --- | --- |
| Cc1ccc(O)c(C)c1[C@@H]1CN[C@H](C(=O)N2CCC[C@H]2C#N)C1 | 65 | 95 | Activity (Rattus norvegicus [10]): Dose-dependent effect; inhibition in vivo at 1 mg/kg (Rattus norvegicus [3]): 83% |
